Experiment [1] is described as follows: Inhibition of HCV protease by fluorometric method. Also noted: species or system Hepacivirus hominis.
For another experiment, the target named is Protease (Human immunodeficiency virus 1, UniProt Q9YQ12). Put plainly: Inhibition of HIV1 protease by HPLC method.
A further experiment concerns the target T1, Renin (Homo sapiens) (UniProt P00797).
T1 sequence (whole entry): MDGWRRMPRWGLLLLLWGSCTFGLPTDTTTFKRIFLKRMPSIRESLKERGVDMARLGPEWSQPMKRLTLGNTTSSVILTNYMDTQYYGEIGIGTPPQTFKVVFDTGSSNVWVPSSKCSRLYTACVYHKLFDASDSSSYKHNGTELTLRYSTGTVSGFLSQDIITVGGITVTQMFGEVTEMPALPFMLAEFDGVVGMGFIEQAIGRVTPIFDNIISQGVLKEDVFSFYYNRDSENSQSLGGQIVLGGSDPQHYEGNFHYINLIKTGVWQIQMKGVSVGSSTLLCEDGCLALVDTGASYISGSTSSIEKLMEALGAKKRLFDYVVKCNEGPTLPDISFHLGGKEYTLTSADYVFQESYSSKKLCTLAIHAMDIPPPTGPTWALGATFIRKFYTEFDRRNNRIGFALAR
The experiment is described as follows: Inhibition of renin up to 1 ug/mL. The conditions noted are these: in the assay text read “1 mg/mL” for “1 ug/mL”. The essentials:
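Recombinant renin was mixed with the compound in DMSO in 384-well plates. Fresh FRET peptide substrate Arg-Glu(EDANS)-[…]Dabcyl)-Arg was added, then rotated 30 min at 37 °C. Read-out was fluorometric, with inhibition calculated as in the HCV protease assay. Ac-HPFV-(Sta)-LF-NH2 was the positive control.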

Experiment [2] in a line: Inhibition of trypsin up to 1 ug/mL. Conditions: in the assay text read “1 mg/mL” for “1 ug/mL”. An outline of the steps:
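Trypsin was mixed with the compound in DMSO and assay buffer in 384-well plates. Fresh HiLyte Fluor 488-labeled casein substrate was added with rotary shaking, then incubated 30 min at 37 °C. Fluorescence was read and inhibition calculated as in the HCV protease assay. Soybean trypsin–chymotrypsin inhibitor was the positive control.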

The source made the active and inactive calls. No cut-off for these calls is given here.

Sequence of Protease (Q9YQ12 whole entry): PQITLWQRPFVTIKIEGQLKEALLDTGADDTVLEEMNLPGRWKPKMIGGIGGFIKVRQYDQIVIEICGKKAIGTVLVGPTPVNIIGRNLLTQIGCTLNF

Take `CC1(C)CCC[C@](C)([C@H]2CC[C@]3(C)[C@@H]2C(=O)C[C@@H]2[C@@]4(C)CCC(=O)C(C)(C)[C@@H]4C(=O)C[C@]23C)O1`: the IC50 in experiment [1] is over 213 µM; against Protease, 24.2 µM.

Take `CC1(C)CCC[C@](C)([C@H]2CC[C@]3(C)[C@@H]2[C@H](O)C[C@@H]2[C@@]4(C)CC[C@H](O)C(C)(C)[C@@H]4[C@@H](O)C[C@]23C)O1` [PANAXATRIOL]: the IC50 (in experiment [1]; at Protease) was over 210 µM throughout.

Take `CC1(C)CCC[C@](C)([C@H]2CC[C@]3(C)[C@@H]2[C@H](O)C[C@@H]2[C@@]4(C)C[C@](O)(C(=O)O)C(C)(C)[C@@H]4CC[C@]23C)O1`: the values for the IC50 (in experiment [1]; against Protease) were over 204 µM and 10 µM, respectively.

Consider `CC1(C)CCC[C@](C)([C@H]2CC[C@]3(C)[C@@H]2C(=O)C[C@@H]2[C@@]4(C)CC[C@H](OC(=O)CC(C)(C)C(=O)O)C(C)(C)[C@@H]4[C@@H](OC(=O)CC(C)(C)C(=O)O)C[C@]23C)O1`, for which the outcome (at Renin (Homo sapiens); in experiment [2]) was inactive. Moreover, the IC50 turned out to be 18.9 µM in experiment [1] and 10.9 µM against Protease.

Consider `CC1(C)CCC[C@](C)([C@H]2CC[C@]3(C)[C@@H]2C(=O)C[C@@H]2[C@@]4(C)CCC(=O)C(C)(C)[C@@H]4CC[C@]23C)O1`, for which the IC50 is 72.3 µM in experiment [1] and over 218 µM on Protease.

For `CC1(C)CCC[C@](C)([C@H]2CC[C@]3(C)[C@@H]2[C@H](O)C[C@@H]2[C@@]4(C)C[C@](O)(C(=O)O)C(C)(C)[C@@H]4C(=O)C[C@]23C)O1`, the IC50 in experiment [1] is over 213 µM; against Protease, 29.9 µM.

Consider `CC1(C)CCC[C@](C)([C@H]2CC[C@]3(C)[C@@H]2C(=O)C[C@@H]2[C@@](C)(CC(=O)O)[C@H](C(C)(C)C(=O)O)CC[C@]23C)O1`, for which the outcome (on Renin (Homo sapiens); in experiment [2]) was inactive. Further, the IC50 amounted to 9.1 µM in experiment [1] and 22.8 µM at Protease.

For `COC(=O)[C@@]1(O)C[C@]2(C)[C@H]3C[C@@H](O)[C@@H]4[C@@H]([C@@]5(C)CCCC(C)(C)O5)CC[C@@]4(C)[C@]3(C)CC[C@H]2C1(C)C`, the IC50 (in experiment [1]; against Protease) was over 198 µM throughout.

For the compound `CC1(C)CCC[C@](C)([C@H]2CC[C@]3(C)[C@@H]2[C@H](O)C[C@@H]2[C@@]4(C)CC[C@H](OC(=O)CC(C)(C)C(=O)O)C(C)(C)[C@@H]4[C@@H](O)C[C@]23C)O1`, the result (on Renin (Homo sapiens); in experiment [2]) was inactive. For the same compound, the IC50 in experiment [1] is over 166 µM; at Protease it was 3.9 µM.

Turning to `CC1(C)CCC[C@](C)([C@H]2CC[C@]3(C)[C@@H]2[C@H](O)C[C@@H]2[C@@]4(C)CCC(=O)C(C)(C)[C@@H]4C(=O)C[C@]23C)O1`, the IC50 was over 213 µM in experiment [1] and 42.3 µM against Protease.

For the compound `CC1(C)CCC[C@](C)([C@H]2CC[C@]3(C)[C@@H]2[C@H](O)C[C@@H]2[C@@]4(C)CC[C@H](O)C(C)(C)[C@@H]4[C@@H](OC(=O)CC(C)(C)C(=O)O)C[C@]23C)O1`, the outcome (on Renin (Homo sapiens); in experiment [2]) was inactive. Also, the IC50 in experiment [1] is over 166 µM; on Protease it was 2.7 µM.

As to `CC1(C)CCC[C@](C)([C@H]2CC[C@]3(C)[C@@H]2[C@H](O)C[C@@H]2[C@@]4(C)CC[C@H](O)C(C)(C)[C@@H]4CC[C@]23C)O1` [PANAXADIOL], the IC50 (in experiment [1]; against Protease) was over 217 µM throughout.

As to `CC1(C)CCC[C@](C)([C@H]2CC[C@]3(C)[C@@H]2[C@H](O)C[C@@H]2[C@@]4(C)CC[C@H](OC(=O)CC(C)(C)C(=O)O)C(C)(C)[C@@H]4CC[C@]23C)O1`, the result (on Renin (Homo sapiens); in experiment [2]) was inactive. The figures for the IC50 (in experiment [1]; against Protease) were 30.4 µM and 2.7 µM, respectively.

Regarding `CC1(C)CCC[C@](C)([C@H]2CC[C@]3(C)[C@@H]2C(=O)C[C@@H]2[C@@]4(C)CC[C@H](OC(=O)CC(C)(C)C(=O)O)C(C)(C)[C@@H]4CC[C@]23C)O1`, the outcome (on Renin (Homo sapiens); in experiment [2]) was inactive. Also, the IC50 in experiment [1] came to 62.2 µM; against Protease it was 6.5 µM.

Consider `CC1(C)CCC[C@](C)([C@H]2CC[C@]3(C)[C@@H]2[C@H](O)C[C@@H]2[C@@]4(C)CC[C@H](OC(=O)CC(C)(C)C(=O)O)C(C)(C)[C@@H]4[C@@H](OC(=O)CC(C)(C)C(=O)O)C[C@]23C)O1`, for which the outcome (on Renin (Homo sapiens); in experiment [2]) was inactive. Besides, the IC50 in experiment [1] was determined as 1.8 µM; on Protease it was 5.4 µM.

On to `CC1(C)CCC[C@](C)([C@H]2CC[C@]3(C)[C@@H]2[C@H](O)C[C@@H]2[C@@]4(C)CCC(=O)C(C)(C)[C@@H]4CC[C@]23C)O1`, for which the values for the IC50 (in experiment [1]; on Protease) were over 218 µM and 39.4 µM, respectively.

As to `CC1(C)CCC[C@](C)([C@H]2CC[C@]3(C)[C@@H]2[C@H](O)C[C@@H]2[C@@]4(C)C=C(O)C(=O)C(C)(C)[C@@H]4CC[C@]23C)O1`, the IC50 was over 212 µM in experiment [1] and 28.5 µM against Protease.

`COC(=O)[C@@]1(O)C[C@]2(C)[C@H]3C[C@@H](O)[C@@H]4[C@@H]([C@@]5(C)CCCC(C)(C)O5)CC[C@@]4(C)[C@]3(C)CC(=O)[C@H]2C1(C)C`: the half-inhibitory concentration (IC50) (in experiment [1]; against Protease) was over 193 µM in each case.

Regarding `CC1(C)CCC[C@](C)([C@H]2CC[C@]3(C)[C@@H]2[C@H](O)C[C@@H]2[C@@](C)(CC(=O)O)[C@H](C(C)(C)C(=O)O)CC[C@]23C)O1`, the result (at Renin (Homo sapiens); in experiment [2]) was inactive. Further, the IC50 in experiment [1] was over 198 µM; at Protease, 11.9 µM.

(Values after ChEMBL document CHEMBL1153826, “Synthesis of dammarane-type triterpene derivatives and their ability to inhibit HIV and HCV proteases” (Bioorg Med Chem, 2009).)
